Where two headings read alike, the source gives them in different places. Each block holds one molecule with its values, some of them ahead of it.
Experiments:
[1] = test system: SKOV-3 cells; experiment: Combination index of PTX and CBP; format: cell-based, Human; conditions: read-out: IC50 of a single drug
How it was run: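 SKOV-3 cells cultured in McCoy's 5A with 10% FBS and penicillin-streptomycin at 37°C, 5% CO2. Seeded at 5.0×10³ cells/well and left overnight. Exposed for 48 h to each drug alone and to mixtures at various ratios, with the mixtures' final PTX at 0.2–50.0 μM. CCK-8 added for 2 h, then absorbance read at 450 nm. Data given as mean ± SD, n = 3.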

[2] = test system: SKOV-3 tumor; experiment: In vivo targeting; conditions: 0.11 µg DiR/g i.v., 1-24 h, tumor-bearing NU/NU mice
How it was run: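 Tumors made by injecting 1.0×10⁷ SKOV-3 cells/100 µL into the right lower abdomen of female NU/NU mice aged 5–6 weeks. At about 400 mm³, mice were randomised to free DiR or DiR-labelled liposomes, given by tail vein. Mice were anaesthetised with 4.0% chloral hydrate and imaged at 1, 2, 6, 12 and 24 h. They were then killed for ex vivo imaging and quantification of the tumor, heart, liver, spleen, lungs and kidneys.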

IC50 ([1]; Homo sapiens, SK-OV-3, 48 h): 3.89 µM
SMILES: CC(=O)O[C@H]1C(=O)[C@@]2(C)[C@H]([C@H](OC(=O)c3ccccc3)[C@]3(O)C[C@H](OC(=O)[C@H](O)[C@@H](NC(=O)c4ccccc4)c4ccccc4)C(C)=C1C3(C)C)[C@]1(OC(C)=O)CO[C@@H]1C[C@@H]2O [PTX, Paclitaxel]

SMILES: N.N.O=C([O-])C1(C(=O)[O-])CCC1.[Pt+2] [CBP, carboplatin]
IC50 ([1]; single drug, SKOV-3 cells, 48 h, CCK-8): 19.2 µM

SMILES: CCCCCCCCCCCCCCCCCCN1/C(=C/C=C/C=C/C=C/C2=[N+](CCCCCCCCCCCCCCCCCC)c3ccccc3C2(C)C)C(C)(C)c2ccccc21.[I-] [DiR]
Enrichment in the tumor site [2]: not enriched in the tumor site
